Laboratory results: ChEMBL document CHEMBL1149105, “3-(4-phenoxyphenyl)pyrazoles: a novel class of sodium channel blockers” (J Med Chem, 2004)
pKi: −log10 of the molar value.

What was measured:
[1] = molecular target: T1, Sodium channel protein type 4 subunit alpha (Homo sapiens, UniProt P35499); test: Affinity for inactive human SkM1 sodium channel expressed in HEK293 cells; format: cell-based
How it was run: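 Whole-cell voltage clamp at room temperature on HEK-293 cells stably expressing hSkM1, recorded 3–4 days after plating. Cells were held at -120 mV. 10–12 conditioning prepulses (3 s, 10 mV steps) were each followed by a 5 ms test pulse to 0 mV at 1/7 s. Boltzmann V1/2 and k were taken without and with drug (final 0.003–10 μM, ≤0.1% DMSO). Ki came from the modified Bean equation. Mean ± SEM, n = 3–4.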
Target sequence in this assay (P35499 whole entry): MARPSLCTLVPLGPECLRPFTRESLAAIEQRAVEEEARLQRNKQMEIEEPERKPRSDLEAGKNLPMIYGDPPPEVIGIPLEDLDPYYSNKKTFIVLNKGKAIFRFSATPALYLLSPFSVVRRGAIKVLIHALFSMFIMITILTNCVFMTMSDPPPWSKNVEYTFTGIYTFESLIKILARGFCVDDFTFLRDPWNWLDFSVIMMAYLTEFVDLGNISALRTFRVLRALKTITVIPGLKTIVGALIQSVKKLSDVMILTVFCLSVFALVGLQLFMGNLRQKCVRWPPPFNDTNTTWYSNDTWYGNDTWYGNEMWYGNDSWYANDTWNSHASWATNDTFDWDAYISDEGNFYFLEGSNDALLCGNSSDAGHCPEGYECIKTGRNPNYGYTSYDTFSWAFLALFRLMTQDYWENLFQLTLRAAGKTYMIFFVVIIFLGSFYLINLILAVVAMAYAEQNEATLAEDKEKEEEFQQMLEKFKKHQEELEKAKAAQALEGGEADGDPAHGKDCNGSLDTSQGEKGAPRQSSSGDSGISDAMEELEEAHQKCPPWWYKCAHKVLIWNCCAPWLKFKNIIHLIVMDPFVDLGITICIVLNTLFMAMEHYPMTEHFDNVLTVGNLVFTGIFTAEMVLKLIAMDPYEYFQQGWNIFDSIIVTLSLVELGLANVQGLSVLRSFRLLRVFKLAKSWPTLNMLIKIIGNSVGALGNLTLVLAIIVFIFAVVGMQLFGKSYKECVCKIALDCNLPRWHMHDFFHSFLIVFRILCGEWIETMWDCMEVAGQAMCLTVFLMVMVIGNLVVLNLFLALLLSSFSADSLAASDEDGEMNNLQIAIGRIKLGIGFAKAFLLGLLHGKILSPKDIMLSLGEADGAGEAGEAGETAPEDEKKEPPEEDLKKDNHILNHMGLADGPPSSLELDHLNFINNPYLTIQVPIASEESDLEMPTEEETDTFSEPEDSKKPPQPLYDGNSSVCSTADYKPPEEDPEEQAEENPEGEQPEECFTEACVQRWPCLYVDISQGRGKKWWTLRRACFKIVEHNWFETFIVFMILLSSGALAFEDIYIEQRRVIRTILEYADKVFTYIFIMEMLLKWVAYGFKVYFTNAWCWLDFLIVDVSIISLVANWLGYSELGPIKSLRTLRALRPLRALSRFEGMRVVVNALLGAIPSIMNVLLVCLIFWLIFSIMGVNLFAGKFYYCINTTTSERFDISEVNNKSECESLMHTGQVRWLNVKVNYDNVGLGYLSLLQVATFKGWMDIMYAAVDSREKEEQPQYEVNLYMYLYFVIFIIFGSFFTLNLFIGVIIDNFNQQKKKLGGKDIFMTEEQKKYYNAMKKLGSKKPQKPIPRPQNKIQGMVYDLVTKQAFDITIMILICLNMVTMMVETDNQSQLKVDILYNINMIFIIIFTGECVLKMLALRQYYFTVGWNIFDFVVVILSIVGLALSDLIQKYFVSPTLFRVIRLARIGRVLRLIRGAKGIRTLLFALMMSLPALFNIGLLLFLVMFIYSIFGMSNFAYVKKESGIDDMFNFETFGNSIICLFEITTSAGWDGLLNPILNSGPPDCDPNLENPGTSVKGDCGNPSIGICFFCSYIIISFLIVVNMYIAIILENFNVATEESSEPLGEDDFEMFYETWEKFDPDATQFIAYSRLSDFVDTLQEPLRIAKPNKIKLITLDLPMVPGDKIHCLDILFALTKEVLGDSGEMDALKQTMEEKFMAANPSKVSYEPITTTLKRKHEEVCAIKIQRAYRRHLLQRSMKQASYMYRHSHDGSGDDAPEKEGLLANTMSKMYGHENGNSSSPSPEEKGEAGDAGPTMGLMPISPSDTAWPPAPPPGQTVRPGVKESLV

[2] = molecular target: T1, Sodium channel protein type 4 subunit alpha; test: Affinity for resting human SkM1 sodium channel expressed in HEK293 cells; format: cell-based
How it was run: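 Tonic block was measured by whole-cell patch clamp on hSkM1-expressing HEK-293 cells at room temperature. Cells were held at -120 mV, where all channels are resting, and depolarized to 0 mV. Peak current was compared between control and 3 μM antagonist applied by flow pipes from DMSO stock. The fractional response gave Kr = FR/(1−FR)·[antag], with slope n = 1. Mean ± SEM, n = 3–4.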
Target sequence in this assay (P35499 whole entry, looked up): as the sequence (P35499 whole entry) above

[3] = molecular target: T1, Sodium channel protein type 4 subunit alpha; test: Relative affinity for inactivated and resting human SkM1 expressed in HEK293 cells; format: cell-based
Target sequence in this assay (P35499 whole entry, looked up): as the sequence (P35499 whole entry) above

[4] = molecular target: T1, Sodium channel protein type 4 subunit alpha; conditions: HEK293
Target sequence in this assay (P35499 whole entry, looked up): as the sequence (P35499 whole entry) above

| Compound | pKi [1] | Kr [2] [µM] | Ratio [3] | Kr [4] [µM] |
| --- | --- | --- | --- | --- |
| c1ccc(-c2cc[nH]n2)cc1 | 4.21 | 1110 | 18 | – |
| COc1ccc(-c2cc[nH]n2)cc1 | 4.09 | 710 | 9 | – |
| NC(=O)N1c2ccccc2C=Cc2ccccc21 [CARBAMAZEPINE] | 4.28 | – | 14 | 720 |
| Nc1nnc(-c2cccc(Cl)c2Cl)c(N)n1 [LAMOTRIGINE] | 4.77 | 1440 | 85 | – |
| NC(=O)N/N=C/c1ccc(Oc2ccc(F)cc2)cc1 | 6.74 | 27 | 150 | – |
| O=C1NC(=O)C(c2ccccc2)(c2ccccc2)N1 [PHENYTOIN] | 4.62 | 620 | 26 | – |
| c1ccc(Oc2ccc(-c3cc[nH]n3)cc2)cc1 | 6.62 | 16 | 67 | – |
| CN(C)C(=O)n1ccc(-c2ccc(Oc3ccc(F)cc3)cc2)n1 | 6.47 | 26 | 76 | – |
| Fc1ccc(Oc2ccc(-c3cc[nH]n3)cc2)cc1 | 6.70 | 17 | 85 | – |
| Cn1ccc(-c2ccc(Oc3ccc(F)cc3)cc2)n1 | 6.16 | 21 | 30 | – |

Molecules with a higher pKi [1], results first:

| pKi [1] | Kr [2] [µM] | Ratio [3] | Kr [4] [µM] | Compound |
| --- | --- | --- | --- | --- |
| 6.82 | 21 | 140 | – | CNC(=O)n1ccc(-c2ccc(Oc3ccc(F)cc3)cc2)n1 |
| 7.46 | 5 | 143 | – | NC(=O)n1ccc(-c2ccc(Oc3ccccc3)cc2)n1 |
| 7.51 | 7 | 226 | – | NC(=O)n1ccc(-c2ccc(Oc3ccc([N+](=O)[O-])cc3)cc2)n1 |
| 7.51 | 6 | 194 | – | NC(=O)n1ccc(-c2ccc(Oc3ccc(F)cc3)cc2)n1 |
| 7.60 | 10 | 400 | – | NC(=O)n1ccc(-c2ccc(Oc3ccc(F)cc3F)cc2)n1 |
